Shown are actives, neighbours in structure and some others; about 7.1% of the full set was active somewhere.
bCat KO growth: primary screen for growth suppressors in beta-catenin knockout HCT116 cells (colon tumor, human); HCT116 beta-catenin knockout viability, CellTiter-Glo, 60 h; active compounds read low; viability, % at 10 µM; hit rate 1.5% among 140,000; AID 818, 2007;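 active = viability at or under a set limit, the compound median less 4 SD, cut at about 6% in these data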;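 note: 0% = Hyamine 1622 control at 20 µM and 100% = untreated cell control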
HUVEC prolif 384: inhibitors of HUVEC proliferation, primary screen, cell-based, 384-well | CellTiter-Glo luminescence, 72 h; active compounds read low | viability, % at 10 µM (by protocol) | hit rate 1.1% among 86,000;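 active = viability at or below 30%; inactive = viability above 30%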;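 note: 100% = median luminescence of DMSO-only cell control wells on each plate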
H69AR inhibit: proliferation blockers of H69AR lung cancer cells, primary screen, cell-based, human, 86K library; H69AR lung tumor viability, ATP luminescence, 72 h; active compounds read low; viability, % at 10 µM; hit rate 6% among 85,000;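 active = viability at or below 40%; inactive = viability above 40%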;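 note: multidrug resistant small cell line overexpressing MRP-1 efflux transporter; 100% = mean luminescence of untreated control wells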
Fibroblast inh: antiproliferative effect on LL 47 fibroblasts – human, LL 47 cells, CellTiter-Glo luminescence, primary screen. LL 47 human lung fibroblast viability, ATP luminescence; active compounds read low. viability, % at 10 µM. hit rate 1.1% among 85,000. AID 719, 2007;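 active = viability at or below 50% in the single dose screen; inactive = viability above 50%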;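 note: compound exposure lasted 72 h before the ATP readout; 100% = median luminescence of untreated cell-only wells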
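Test system: LL 47 human lung fibroblasts / Quantity: 1,150 cells in each well / Medium: IMEM growth medium with 15% fetal bovine serum / Incubation: 72 h compound exposure at 37 °C after overnight plating / Detection: CellTiter-Glo luminescence measuring cellular ATP / Read-out: % viability versus median cells-only luminescence / Benchmarks: cell-only wells, no compound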
Cav3 T inh: Cav3.2 calcium influx blockers – cell-based, Fluo-4 calcium fluorescence, FDSS, MLSMR library, primary screen; Cav3.2-expressing cells; active compounds read low; B-score at 10 µM; hit rate 4% among 100,000; AID 449739, 2010;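 active = single-dose well whose peak fluorescence ratio is a statistical outlier from its plate by either plate-standardised score or position-corrected B-score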
HCT116 PTEN-null: growth suppression of PTEN-null HCT116, primary screen, cell-based, CellTiter-Glo | HCT116 PTEN-null viability, 60 h; active compounds read low | hit rate 1.2% among 140,000 | viability, % at 10 µM;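 active = viability at or below a set limit, 4 SD under the median of all tested compounds, cut at about 3.7% in these data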;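 note: PTEN knockout HCT116 line with beta catenin targeted HCT116 as companion control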
* marks the source's active call; other numbers are inactive results; x = no result shown.

SMILES | bCat KO growth | HUVEC prolif 384 | H69AR inhibit | Fibroblast inh | Cav3 T inh | HCT116 PTEN-null
CCc1cccc(C)c1NC(=S)NCCc1c(C)[nH]c2ccc(C)cc12 | 3.5* | x | x | x | -3.4* | 4
CC(=O)Nc1ccc(N=Cc2ccc[nH]2)cc1 | 102 | x | x | x | 0.22 | 94
Cc1ccccc1OCc1nc(-c2ccc(NC(=O)c3cccs3)cc2)no1 | 87 | x | x | x | x | 90
COc1ccc(-c2cc(-c3ccc(OC)cc3)nc(-c3ccc4c(c3)NC(=O)CO4)c2)cc1 | 2.7* | x | x | x | -0.74 | 2.4*
COC(=O)c1sccc1NC(=O)CSc1ccccc1NS(=O)(=O)c1ccc(Br)cc1 | 63 | x | x | x | -3 | 68
O=[N+]([O-])/C=C/c1cn(Cc2ccc(F)cc2)c2ccccc12 | 1.9* | x | x | x | -0.0051 | 1.4*
COC(=O)c1sccc1NC(=O)CSc1ccccc1NS(=O)(=O)c1ccc(F)cc1 | 90 | x | x | x | -5.6* | 92
CCCCCCc1cc2cc(-c3nnc(-c4ccccc4O)o3)c(=O)oc2cc1O | 0.7* | x | x | x | -3.5* | 0.7*
COc1ccc(N2CCN(c3oc(COc4ccc(Cl)cc4)nc3C#N)CC2)cc1 | 57 | x | x | x | -6.1* | 61
O=S(=O)(NCc1ccccc1)c1cccc(S(=O)(=O)N2CCOCC2)c1 | 92 | 102 | 100 | 101 | 0.0052 | 91
O=C1[C@H]2[C@H](C=CC[C@H]2C(=O)N2CCOCC2)CCN1Cc1ccccc1 | x | x | x | x | -1 | x
N#CC(C(=O)NCc1ccco1)c1nc2ccccc2nc1N1CCOCC1 (stereo not drawn) | 84 | 56 | 61 | 90 | -3.6* | 84
COc1ccccc1N1CCN(C(=O)c2ccc3[nH]c4c(c3c2)CC(C)CC4)CC1 (stereo not drawn) | 35 | x | x | x | x | 33
Cc1cccc(NC(=O)c2sc3nc4c(c(-c5cccs5)c3c2N)CN(C)CC4)c1 | 52 | 15* | 57 | 81 | 0.69 | 32
S=C1NCCC12C(=S)Nc1ccccc12 (stereo not drawn) | x | x | x | x | 0.75 | x
CCCCN(C)C/C(O)=C(\C#N)c1nc(-c2ccccc2)cs1 | 102 | 82 | 39* | 96 | 0.37 | 92
N#Cc1c[nH]n2c(=O)c3c(nc12)CCCC3 | 109 | x | x | x | x | 100
Cc1ccc(-c2noc(CCC(=O)NC3CCN(Cc4ccccc4)CC3)n2)cc1 | 39 | 95 | 85 | 99 | -0.064 | 45
COc1ccc(-n2c(Cc3cccn3C)nnc2SCC(=O)Nc2ccc(C)c(Cl)c2)cc1 | 80 | 71 | 74 | 86 | -4.2* | 71
O=C(CN1C(=O)C2C3c4ccccc4C(c4ccccc43)C2C1=O)Nc1cccc(C(=O)O)c1 (stereo not drawn) | 98 | x | x | x | x | 100
CCOc1c(OC(C)=O)ccc(/C=C/c2ccc3cccc(OC(C)=O)c3n2)c1[N+](=O)[O-] | 1.5* | x | x | x | x | 3.2*
CC1=NN=C(c2ccccc2)C(c2c[nH]c3ccccc23)N1O (stereo not drawn) | 92 | x | x | x | x | 91
Cc1nn(-c2ccccc2)c(N2CCCC2)c1/C=N/n1cnc2scc(-c3ccccc3)c2c1=O | 67 | 70 | 52 | 81 | -5.6* | 51
COc1ccc2cc(C#N)c(SCC(=O)NNC(=O)Cc3ccccc3)nc2c1 | 87 | x | x | x | 0.88 | 87
CC(=O)Nc1ccc(/C(C)=N/NC(=O)C2CC2c2ccccc2)cc1 (stereo not drawn) | 95 | x | x | x | x | 101
SMILES | bCat KO growth | HUVEC prolif 384 | H69AR inhibit | Fibroblast inh | Cav3 T inh | HCT116 PTEN-null
CCCCn1c(=O)c(CCC(=O)OCC(=O)Nc2ccc(F)c(Cl)c2)nc2ccccc21 | 98 | x | x | x | x | 99
c1ccc(-c2nnc(-c3ccccn3)nc2NC2CCCCC2)cc1 | 4.0* | 18* | 37* | 19* | 0.69 | 7
NCCCCC(NC(=O)C1CCCN1C(=O)C1CSSCC(N)C(=O)NC(Cc2ccc(O)cc2)C(=O)NC(Cc2ccccc2)C(=O)NC(CCC(N)=O)C(=O)NC(CC(N)=O)C(=O)N1)C(=O)NCC(N)=O (stereo not drawn) | 95 | x | x | x | x | 91
CCCCn1c(=O)nc2n(-c3ccc(Cl)cc3)c3ccccc3cc-2c1=O | 81 | x | x | x | x | 88
CCOc1ccc(NC(=O)CC2C(=O)N(C)C(=S)N2CCCc2ccccc2)cc1 (stereo not drawn) | 79 | x | x | x | x | 72
O=c1c2c(nc3c(-c4ccccc4)c[nH]n13)CCCC2 | 89 | 83 | 58 | 79 | 0.81 | 111
C=CCn1c(C)cc(C(=O)CSc2nnc(NCc3ccccc3)s2)c1C | 21 | 58 | 25* | 53 | x | 37
Cc1nnc(SCC(=O)NNC(=O)C(C)C)[nH]c1=O | 94 | x | x | x | x | 94
O=C(/C=C/c1cccnc1)c1ccc(NC(=O)c2cccc(Br)c2)cc1 | 5.7* | x | x | x | 2.1 | 3.6*
CCc1ccc(OCc2ccc(C(=O)NCc3ccccn3)o2)cc1 | 92 | 77 | 88 | 85 | -3.9* | 86
C=C(C(=O)c1ccccc1)C(C)C(=C)C(=O)c1ccccc1 | 2.4* | x | x | x | x | 1.4*
O=C(Nc1cccc(F)c1)C1CC(=O)N(c2ccc(Cl)cc2)C1 (stereo not drawn) | 75 | 83 | 87 | 100 | -5.8* | 86
Cc1cc(NC(=O)CSc2nc3ccccc3c(=O)n2-c2ccccc2)no1 | 99 | x | x | x | 0.21 | 91
O=S(=O)(c1ccc(S(=O)(=O)N2CCCC3(CCCCC3)C2)cc1)N1CCCCC1 | 56 | 79 | 35* | 84 | 0.48 | 41
O=[N+]([O-])c1ccc(/C=N/n2c(CO)nc3ccccc32)s1 | 12 | x | x | x | x | 7
O=c1oc2ccccc2cc1-c1csc(Nc2nc3c(F)cccc3s2)n1 | 5.1* | x | x | x | x | 2.5*
CCCNC(=O)c1c(N)n(-c2ccc3c(c2)OCO3)c2nc3ccccc3nc12 | 20 | 46 | 8.6* | 7.6* | -1.5 | 36
N#Cc1c(NC(=O)CCN2C(=O)c3ccccc3C2=O)oc(-c2ccccc2)c1-c1ccccc1 | 104 | x | x | x | -7.2* | 94
CCOC(=O)CN1C(=O)C(Sc2n[nH]c(-c3ccc(O)cc3)n2)CCc2ccccc21 (stereo not drawn) | 64 | x | x | x | -6.5* | 60
COC(=O)C1=C(CN2CCc3ccccc32)NC(=O)NC1c1cc(C)ccc1C (stereo not drawn) | 58 | 85 | 34* | 89 | x | 41
CC(C)(C)OC(=O)N[C@@H](Cc1ccccc1)c1nnc(SCC(=O)c2ccc(Cl)cc2)o1 | 81 | 46 | 47 | 29* | 0.0074 | 79
Cc1ccc(Nc2ccc(S(=O)(=O)N3CCOCC3)cc2[N+](=O)[O-])c(C)c1 | 90 | x | x | x | x | 83

High-throughput results from PubChem.
